This is one part of a sample in which hits are shown more often than they occur.
Yeast lifespan up – compounds extending yeast replicative lifespan, primary screen, S. cerevisiae, OD615. S. cerevisiae growth with nicotinamide; deaD strain in restrictive glucose medium. inhibition of the nicotinamide effect, % at 10 µM. hit rate 0.68% among 130,000. AID 775, 2007;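 active = inhibition above a set limit, placed 3 SD over the median of all compounds, cut at about 26% in these data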;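 also: 0% = nicotinamide-treated wells and 100% = cells grown without nicotinamide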
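Material: Modified budding yeast, DeaD strain | Medium: Restrictive glucose medium | Probe or stimulus: 1.5 mM nicotinamide | Dosing: Single dose 10 µM compound, 0.25% DMSO | Times: 48 h at 30 °C | Technique: OD615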
BB579 growth dn – growth inhibitors of yeast BB579 in restrictive medium, primary screen, yeast lifespan-shortening project, S. cerevisiae | OD615, 48 h | AID 804, 2007 | hit rate 0.51% among 140,000 | inhibition, % at 10 µM;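 active = inhibition above a set limit, 3 SD over the mean compound inhibition, cut at about 44% in these data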
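System: DeaD yeast strain BB579; buffer or medium: CSMM-D dextrose restrictive medium; technique: OD at 615 nm; schedule: 4 h cell preincubation, 48 h compound exposure, 30 °C humidified; doses: single 10 µM dose; controls: amphotericin B 10 µg/mL, positive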
PostGolgi ctrl – growth inhibition of yeast control strain, primary screen, counter-screen for post-Golgi transport modulator project | efflux-deficient yeast background strain, growth absorbance A615, 16 h | inhibition, % at 10 µM | hit rate 5% among 98,000
PostGolgi yeast – phenotypic screen on post-Golgi transport, primary screen. post-Golgi transport phenotypic cell assay. inhibition, % at 10 µM. hit rate 0.9% among 98,000. AID 739, 2007;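 also: yeast cells grown in 1536-well plates; yeast grown about 18 h at 30C before absorbance read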
Numbers without * were called inactive; . = not tested or not shown. Rule as the data show it, unless noted: active = inhibition above about 30%; inactive = the rest.

SMILES	Yeast lifespan up	BB579 growth dn	PostGolgi ctrl	PostGolgi yeast
O=C(COC(=O)C1CCN(S(=O)(=O)c2ccc3c(c2)OCCO3)CC1)Nc1cc(C(F)(F)F)ccc1Cl	-7.5	-22.5	.	.
CC(NC(=O)c1ccnc(C(C)(C)C)c1)c1ccccc1 (configuration not stated)	8.3	-4.4	5.5	-5.4
COC(=O)c1cc2c(-c3ccccc3)c(C)c3ccccn3c-2c1C(=O)OC	-19.3	-50.9	42.5*	4.7
CC1CCCN(S(=O)(=O)c2ccc(S(=O)(=O)NC(C)c3cccs3)cc2)C1 (configuration not stated)	-21.5	-13.1	9.9	-3.5
c1ccc(CN2CCN(C3=Nc4cccc5cccc3c45)CC2)cc1	-3.4	-45.6	16.2	3.0
Cn1nc(-c2ccccc2)c(C(=O)Nc2ccc(Cl)cc2)c1Cl	-4.0	-10.2	38.5*	10.2
CCC(CC)C(=O)Nc1cc(C)cc(C)c1	-5.1	-46.6	2.6	3.9
O=c1c(Cc2ccc(Cl)cc2)c(O)ccn1Cc1cccc(Cl)c1	-4.3	-60.4	23.9	0.5
CC(C)OC(=O)c1c(F)c(F)c(N2CCOCC2)c(F)c1F	44.3*	-6.2	16.2	-0.3
CC1CCC(NC(=O)C2c3ccccc3C(=O)N2CCCN2CCOCC2)CC1 (configuration not stated)	-5.4	-18.9	1.4	-7.3
Cc1csc(NC(=O)c2nc(-c3ccccc3)n(-c3ccccc3)n2)n1	-11.2	-23.5	8.4	38.0*
CCCc1ccc(Oc2cn[nH]c2-c2ccc(O)c(C)c2O)cc1	-15.0	99.6*	91.8*	80.2*
O=C(O)CCCNC(=O)c1ccccn1	0.8	-14.4	.	.
Cn1c(N/N=C/c2cccs2)cc(=O)n(C)c1=O	-17.0	-67.0	35.1*	0.6
CCOC(=O)C1=C(CP(=O)(c2ccccc2)c2ccccc2)NC(=O)NC1c1ccc(OC)cc1 (configuration not stated)	-2.0	-3.5	.	.
O=c1c([N+](=O)[O-])c(NC2CCCCC2)c2ccccc2n1-c1ccccc1	.	-15.1	.	.
Cc1nnc2n(c1=O)N=C(c1ccc(Cl)cc1)CS2	-6.0	-19.3	.	.
CCCOc1ccc(C(=O)NNC(=S)NC(=O)CC)cc1	9.9	-36.6	98.9*	76.1*
COc1ccc(C)cc1-n1nnnc1SCc1nc2ccccc2s1	10.8	-33.8	34.6*	-2.4
O=C(c1ccco1)N1CCN(S(=O)(=O)c2cccc(C(F)(F)F)c2)CC1	-3.1	-31.9	4.9	1.4
COC(=O)c1sc(S(=O)(=O)Nc2ccc(C)cc2)c(C(=O)OC)c1C	38.0*	-40.8	.	.
NS(=O)(=O)c1ccc(CCNC2CC(=O)N(Cc3ccccc3)C2=O)cc1 (configuration not stated)	-20.2	-28.1	32.3*	-2.8
C=CCNC(=O)c1onc(CSc2ccc(C(C)C)cc2)c1C(=O)O	4.1	-71.5	33.1*	-3.8
Clc1ccc(Sc2oc(/C=N/n3cnnc3)cc2Br)cc1	-6.8	-1.5	47.1*	4.1
CCOc1ccc(CCNC(=O)Cn2c(=O)oc3ccccc32)cc1OCC	0.5	-52.0	3.4	12.9
SMILES	Yeast lifespan up	BB579 growth dn	PostGolgi ctrl	PostGolgi yeast
CCOC(=O)c1ccc(NC(=O)CC2OCCN(CC)C2=O)cc1 (configuration not stated)	12.8	-47.9	35.0*	-3.7
Cc1ccc2nc(N3C(=O)C(O)=C(C(=O)c4ccco4)C3c3cccs3)sc2c1 (configuration not stated)	61.5*	-31.0	11.2	1.3
N#Cc1nc(COc2ccccc2)oc1NCCN1CCOCC1	-5.3	12.1	11.2	1.0
CCn1c2ccccc2c2cc(N)ccc21	-6.2	-37.7	10.9	2.2
CC(=O)Nc1ccc(NC(=O)/C(Cl)=C/c2ccccc2)cc1	-21.8	-26.0	24.2	-8.0
O=C(Cn1ccc2ccccc2c1=O)NCCC(=O)NC1CCN(Cc2ccccc2)CC1	-4.1	-91.2	49.3*	-3.5
CCOC(=O)C1=NNC(C(=O)c2ccc(OC)cc2)C1c1ccccc1 (configuration not stated)	-29.9	-21.3	10.8	-3.3
c1ccc(NCc2nc(-c3ccccc3)no2)cc1	-11.3	-73.6	31.9*	-13.0
CC(=O)N(c1ccc(N(C(C)=O)S(=O)(=O)c2cccs2)cc1)S(=O)(=O)c1cccs1	-2.5	-49.6	65.6*	0.0
COc1ccc(-c2cc(C3CCN(c4ccc(C(C)=O)cc4[N+](=O)[O-])CC3)[nH]n2)cc1	-10.8	-26.2	37.1*	21.3
Brc1ccc(/C=N/Nc2ccccc2)cc1	-5.7	-2.5	.	.
N#C/C(=C\c1ccc2c(c1)OCCO2)C(=O)NC1CCCCC1	2.4	-17.1	.	.
CNC(=S)N/N=C(\C)c1cccc([N+](=O)[O-])c1	-6.1	-26.0	.	.
CSc1ccc(/C=C(\C#N)C(=O)NC2CCCCC2C)cc1 (configuration not stated)	8.8	-59.9	.	.
Cc1cc(=O)[nH]c(SCC(=O)c2ccc(C)c(C)c2)n1	5.7	-13.4	3.2	87.1*
COCc1nnc(NC(=O)c2sc3ccccc3c2Cl)s1	-13.4	-16.4	30.0*	-2.9
COC(=O)c1sc2cc([N+](=O)[O-])cc(SCC(C)C)c2c1N	7.0	-50.7	.	.
O=C(Nc1ccccc1Cl)c1ccccc1Oc1ccc(C(F)(F)F)cc1[N+](=O)[O-]	3.1	-19.8	54.1*	-0.8
CC(=O)Nc1ccc(S(=O)(=O)NCC(C)NS(=O)(=O)c2ccc(NC(C)=O)cc2)cc1 (configuration not stated)	-11.1	-49.1	37.3*	-9.5
O=C1C(c2ccncc2)=C(O)c2ccccc21	-10.1	-21.9	23.0	-23.2
COC(=O)c1cn(N(C)c2ncc(C(F)(F)F)cc2Cl)c(=O)c2ccccc12	-5.8	-27.0	21.6	-6.6
O=C(COC(=O)C1CCN(S(=O)(=O)c2ccc3c(c2)OCCO3)CC1)Nc1cccc2ccccc12	-3.0	-31.7	.	.
COc1ccc(S(=O)(=O)N(C)CC(=O)NCc2cccnc2)cc1C	-1.3	-26.5	19.1	-2.5
CC/C(=C\C(=O)c1ccncc1)Nc1ccc(Br)cc1	-13.4	-54.7	37.5*	34.4*
c1ccc(-c2nnc3sc(-c4csc5c4CCCC5)nn23)cc1	-1.9	-35.4	74.8*	12.8

Assay outcomes deposited in PubChem by SRMLSC.
